Reference: paper PMC7488488 (Acta Pharmaceutica Sinica. B, 2019)
Where two headings read alike, the source gives them in different places.

How the values were obtained:
MDM2 = MDM2 (Homo sapiens, UniProt Q00987); assay: TR-FRET; assay type: binding; details: read-out: Inhibition rate at 1.0 μmol/L, MDM2
T98G cells = assay: MTT cell proliferation assay; assay type: cell-based; details: read-out: Anti-proliferative activity IC50, T98G
U87MG cells = assay: MTT cell proliferation assay; assay type: cell-based; details: read-out: Anti-proliferative activity IC50, U87MG
U251 cells = assay: MTT cell proliferation assay; assay type: cell-based; details: read-out: Anti-proliferative activity IC50, U251
MDM2 and CDK4 = assay: TR-FRET inhibition at concentrations below 1.0 μmol/L; assay type: biochemical; details: target per compound not stated
U251 xenografts = assay: U251 xenograft antitumor activity; assay type: in vivo; details: mice; oral; 30 mg/kg; 21 days
How it was run: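 SPF nude mice, 6–8 weeks old, with subcutaneous U251 xenografts; test compound or reference inhibitors given orally at 30 mg/kg, normal saline as vehicle control, analysed at 21 days. Tumor volume, tumor weight and body weight tracked; tumors immunostained for MDM2, P53, P21, pCDK4, pRB and Ki-67, plus TUNEL immunofluorescence, scored as percent positive cells; mean ± SD.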

[1] = 24-h incubation, MTT, mutated P53

Sequence of MDM2 (Q00987 whole entry): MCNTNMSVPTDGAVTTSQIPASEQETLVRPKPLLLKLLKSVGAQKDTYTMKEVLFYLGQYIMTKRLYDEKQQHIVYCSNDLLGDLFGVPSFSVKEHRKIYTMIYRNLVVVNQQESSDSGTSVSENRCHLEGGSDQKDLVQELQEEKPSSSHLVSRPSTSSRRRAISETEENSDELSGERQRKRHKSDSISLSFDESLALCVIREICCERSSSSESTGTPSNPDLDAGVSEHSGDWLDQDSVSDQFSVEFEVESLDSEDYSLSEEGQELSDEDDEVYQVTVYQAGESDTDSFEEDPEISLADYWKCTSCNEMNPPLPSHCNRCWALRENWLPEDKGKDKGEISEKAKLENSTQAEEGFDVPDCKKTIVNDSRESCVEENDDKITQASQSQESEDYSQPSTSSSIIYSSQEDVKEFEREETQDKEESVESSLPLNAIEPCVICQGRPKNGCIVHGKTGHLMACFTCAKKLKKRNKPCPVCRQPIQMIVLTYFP

inhibition at 1 µM (MDM2) [%] | IC50 (U87MG cells; Homo sapiens, U-87 MG, 24 h) [µM] | IC50 (U251 cells; Homo sapiens, U-251, 24 h) [µM] | IC50 (U87MG cells; 24-h incubation, MTT, wild-type P53) [µM] | IC50 (U251 cells; [1]) [µM] | Structure (SMILES) | IC50 (T98G cells; Homo sapiens, T98G, 24 h) [µM] | inhibition at concentrations below 1.0 μmol/L (MDM2 and CDK4) | IC50 (T98G cells; [1]) [µM] | tumor growth (U251 xenografts)
36.2 | > 50 | > 50 | – | – | O=C(c1ccc(F)cc1)[C@H]1Cc2c(cc([N+](=O)[O-])cc2[N+](=O)[O-])[C@H](O)[C@]12C(=O)Nc1ccccc12 [4m′, (1′S,3S,3′S)-3′-(4-Fluorobenzoyl)-1′-hydroxy-5′,7′-dinitro-3′,4′-dihydro-1′H-spiro[indoline-3,2′-naphthalen]-2-one] | > 50 | – | – | –
38.4 ± 2.7 | 34.9 ± 2.62 | 25.9 ± 3.5 | – | – | O=C(c1ccc(Cl)c(Cl)c1)[C@H]1Cc2c(cc([N+](=O)[O-])cc2[N+](=O)[O-])[C@@H](O)[C@@]12C(=O)Nc1ccccc12 [4n, (1′R,3R,3′S)-3′-(3,4-Dichlorobenzoyl)-1′-hydroxy-5′,7′-dinitro-3′,4′-dihydro-1′H-spiro[indoline-3,2′-naphthalen]-2-one] | 32.5 ± 2.9 | – | – | –
36.3 | > 50 | > 50 | – | – | O=C(c1ccc(Cl)c(Cl)c1)[C@H]1Cc2c(cc([N+](=O)[O-])cc2[N+](=O)[O-])[C@H](O)[C@]12C(=O)Nc1ccccc12 [4n′, (1′S,3S,3′S)-3′-(3,4-Dichlorobenzoyl)-1′-hydroxy-5′,7′-dinitro-3′,4′-dihydro-1′H-spiro[indoline-3,2′-naphthalen]-2-one] | > 50 | – | – | –
47.1 ± 5.8 | 41.6 ± 4.3 | 44.2 ± 4.6 | – | – | O=C(c1ccc(Br)cc1)[C@H]1Cc2c(cc([N+](=O)[O-])cc2[N+](=O)[O-])[C@@H](O)[C@@]12C(=O)Nc1ccccc12 [4o, (1′R,3R,3′S)-3′-(4-Bromobenzoyl)-1′-hydroxy-5′,7′-dinitro-3′,4′-dihydro-1′H-spiro[indoline-3,2′-naphthalen]-2-one] | 45.7 ± 6.7 | – | – | –
29 | > 50 | > 50 | – | – | O=C(c1ccc(Br)cc1)[C@H]1Cc2c(cc([N+](=O)[O-])cc2[N+](=O)[O-])[C@H](O)[C@]12C(=O)Nc1ccccc12 [4o′, (1′S,3S,3′S)-3′-(4-Bromobenzoyl)-1′-hydroxy-5′,7′-dinitro-3′,4′-dihydro-1′H-spiro[indoline-3,2′-naphthalen]-2-one] | > 50 | – | – | –
35.7 ± 4.9 | 39.9 ± 4.2 | 43.2 ± 5.9 | – | – | COc1ccc(C(=O)[C@H]2Cc3c(cc([N+](=O)[O-])cc3[N+](=O)[O-])[C@@H](O)[C@@]23C(=O)Nc2ccccc23)cc1 [4p, (1′R,3R,3′S)-1′-Hydroxy-3′-(4-methoxybenzoyl)-5′,7′-dinitro-3′,4′-dihydro-1′H-spiro[indoline-3,2′-naphthalen]-2-one] | 45.9 ± 8.1 | – | – | –
26.9 | > 50 | > 50 | – | – | COc1ccc(C(=O)[C@H]2Cc3c(cc([N+](=O)[O-])cc3[N+](=O)[O-])[C@H](O)[C@]23C(=O)Nc2ccccc23)cc1 [4p′, (1′S,3S,3′S)-1′-Hydroxy-3′-(4-methoxybenzoyl)-5′,7′-dinitro-3′,4′-dihydro-1′H-spiro[indoline-3,2′-naphthalen]-2-one] | > 50 | – | – | –
– | – | – | 25.3 ± 2.5 | > 50 | COc1ccc(C2=N[C@@H](c3ccc(Cl)cc3)[C@@H](c3ccc(Cl)cc3)N2C(=O)N2CCNC(=O)C2)c(OC(C)C)c1 [Nutlin-3a, nutlin-3a, reference compound] | – | 40% to 20% | > 50 | potently inhibited tumor growth
– | 26.4 ± 3.8 | 18.9 ± 2.4 | – | – | CC(=O)c1c(C)c2cnc(Nc3ccc(N4CCNCC4)cn3)nc2n(C2CCCC2)c1=O [Palbociclib, palbociclib, reference compound] | 29.5 ± 4.5 | – | – | potently inhibited tumor growth
